Assay results as given in the EternaBench riboswitch data.

Test system: MS2 coat protein
Experiment: apparent Kd, MS2 coat protein; higher = weaker binding; RNA-MaP array; FMN 200 µM where present
How it was run: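 The apparent Kd is reported as the median of filtered per-cluster binding-curve fits. To get these curves, designs transcribed by stalled E. coli RNA polymerase on Illumina sequencing-chip clusters were titrated with SNAP-549-labelled MS2 coat protein from 0.7 or 1.5 nM, doubling to 3 µM. Titrations were run without and then with constant ligand in 100 mM Tris-HCl pH 7.5, 80 mM KCl, 4 mM MgCl2, BSA, DTT, yeast tRNA and Tween-20, and green signal was normalised to red-channel RNA signal and control-cluster median Fmax.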

[1] = designed as: ON switch for flavin mononucleotide, no ligand
[2] = ligand present: flavin mononucleotide, designed as: ON switch for flavin mononucleotide
[3] = designed as: OFF switch for flavin mononucleotide, no ligand
[4] = ligand present: flavin mononucleotide, designed as: OFF switch for flavin mononucleotide

Row | Sequence | apparent Kd [1] | apparent Kd [2] | apparent Kd [3] | apparent Kd [4]
1 | AGAGACCUCACAGGAUAUGCUGGACUUUGUCCAGCAGAAGGGUGAAAACAUGAGGAUCACCCAUGUAUGGUCUCCAAAUUUAAU | 167 nM | 12.8 nM | – | –
2 | AUAUAUAUAGGAUAUACAUGAGGAUCACCCAUGUGCUUCAGCUAGGAGACUAGCAUUGGUAGAAGGAUAUAUAU | – | – | 16.1 nM | 26.1 nM
3 | GACUGAUUACAGAAGGUGUAAGACAUGAGGAUCACCCAUGUGAUAUAGGGUAUAUUUGAAUAUAACAAGGAUAUGUAUAAAUCA | 102 nM | 60.4 nM | – | –
4 | GUGUACAGAGGAUAUGCACGAGGAGUUACGAAAGUAACUUCACAUGAGGAUCACCCAUGUAGAAGGCUGUACAC | – | – | 14.4 nM | 17.8 nM
5 | CCAGAGACAUAAGGAUAUCGAGUGGAAUACACUCGAGAAGGUAUGUGAAAACAUGAGGAUCACCCAUGUGAUCAAUACUCUGGA | 19.4 nM | 20.2 nM | – | –
6 | AAUAUGAGCUGGAAUAAACCUAAAACAUGAGGAUCACCCAUGUAGGAUAUCAGCACGAUAAGUGCUGAGAAGGACAACCAGCUC | – | – | 14.4 nM | 13.9 nM
7 | GGAUGACAAAGUCAUCCAAAUCGAACAUGAGGAUCACCCAUGUAGGAUAUCCUACUGAAACAGUAGGAGAAGGACAUGUGCUUU | – | – | 52.9 nM | 157 nM
8 | GCUAGUAUUGCAGGAUAUUGAGAAUAAUUUUGGCAAGAAGGGCAUUACAUGAGGAUCACCCAUGUUUUCCUUAGUCAUACUAGC | – | – | 6.39 nM | 5.85 nM
9 | GUGUUGUCAGGAUAUCUUACAUAACUAUCGUUGUUACCAUUGGAGAAGGGACAUGAGGAUCACCCAUGUUAUCG | – | – | 24.3 nM | 25.4 nM
10 | UUUGUCUGUGUGAGGAUAUACUUGUUUGGGUUUUUGUAGAAGGCACAUGAGGAUCACCCAUGUAUUUUGUCGUG | – | – | 43.6 nM | 61.6 nM
11 | GGUCGUUGAGGAUAUACGAACAUGUCGCCAGAUGUCAUGGUACAUGAGGAUCACCCAUGUAGAAGGUGGUGGUC | – | – | 75 nM | 25.7 nM
12 | GGUUCUCAAAGAGAACCAUAACGAACAUGAGGAUCACCCAUGUAGGAUAUGCUACUCAAAGAGUAGCAGAAGGACAUGUGCCUU | – | – | 30.6 nM | 265 nM
13 | ACACAUGAGGAUCACCCAUGUAGCUGGCAUCUGCGCCAGCCACAGGAUAUACGGCAACACAAACCGUAGAAGGGUGAUAAACAC | 59.5 nM | 35.5 nM | – | –
14 | CCGUAAUAUGGAGGAUAUGGAGCCUUAUUGGCUCCAGAAGGUCAUAAAACAUGAGGAUCACCCAUGUCGGCGGUCAAUAGACCG | 55.7 nM | 20.5 nM | – | –
15 | CCACUGUCAGGAUAUCGUGCAUAAGCGAUUACAUUUAUGUGCGAGAAGGGACAUGAGGAUCACCCAUGUAAUCG | – | – | 528 nM | 368 nM
16 | GGCCCGCGCGUGAGGAUAUGCUGAUACUAGGAUCAGCAGAAGGCACAUGAGGAUCACCCAUGUCCAACUUGUCU | – | – | 28.9 nM | 36.4 nM
17 | AGGACGAGGCAGAAGGGACAUGAGGAUCACCCAUGUACCGUGGUUCAGCAGUCAGGAUAUGCCGUACGUAAACAUAUCGUAAGA | – | – | 10.3 nM | 71 nM
18 | GUGCCUAACUAGAAGGCCCAAUGCAAAGCAUCGGGAGGAUAUGGGUUUAAUAAAUAAACAUGAGGAUCACCCAUGUGGCACAAA | – | 10.4 nM | – | –
19 | CGAACUAAGUAGAAGGCAGUCUUAAAAUAGGACUGAGGAUAUACAUGAGGAUCACCCAUGUACUCCUUUAAUAAGUUUGAAAUA | – | – | 5.31 nM | 5.38 nM
20 | AAUAACAGAGGAUAUACAAAAAUAAAAGGAAACAAAAGAAAACAUGAGGAUCACCCAUGUAGAAGGCUGAAUAA | – | – | 21.1 nM | 18.9 nM
21 | ACGGACCUAGGAUAUACAUGAGGAUCACCCAUGUGCCCGCAUGGUCCGGGUCCUGAGAGUAGAAGGAGGAGCGA | – | – | 50.9 nM | 43.2 nM

Row | Sequence | apparent Kd [1] | apparent Kd [2] | apparent Kd [3] | apparent Kd [4]
22 | CGCCUGUAAGGAUAUUAGUAGUAGUCAGAAAAGACUAUUACUGAGAAGGUACAUGAGGAUCACCCAUGUUGGCG | – | – | 15.3 nM | 20.4 nM
23 | AAUAACAGAGGAUAUACUAUUUUAUGUAUUUAUUAUUUUGAACAUGAGGAUCACCCAUGUAGAAGGCUGAGUAA | – | – | 27.5 nM | 23.1 nM
24 | GCCAGCGCAUGAGGAUAUGCUCCCGUUUCGGGAGCAGAAGGCAUGUCAUAAGACAUGAGGAUCACCCAUGUAGUUAACAUGGCA | 311 nM | 23 nM | – | –
25 | AAAAAAAAAGUGCAGGAUAUCCUCAUGGCUACAUGAGGAUCACCCAUGUGAAGAAAAGCACAUGAGGAGAAGGGCACAAAAAAAAA | 23.4 nM | 12.3 nM | – | –
26 | AGCUGGUGACAGCAUCCAUCAAAACAUGAGGAUCACCCAUGUAGAAGGCUGUACGGUUACCGUACAGAGGAUAUACAAUGAUGA | – | – | 16.3 nM | 27.3 nM
27 | UUGCUCGUGUGAGGAUAUGCCGCCGUUUCGGCUGCAGAAGGUACUCUGUUACAUGAGGAUCACCCAUGUCUCUGUUGUUUCGUG | 39 nM | 47.5 nM | – | –
28 | GGUUAUUGCAAGGAUAUGCUUAUUUGAGAAAUUGCAGAAGGUGCAACAUGAGGAUCACCCAUGUUGGAUGGGUU | – | – | 65.2 nM | 278 nM
29 | GUAGCAAUCGGAGGAUAUUCAUUAAACAUGAGGAUCACCCAUGUAAAUUUGGGAGAAGGCCGAUUGCUACAAGAGCGAAAGCUC | 22.9 nM | 6.1 nM | – | –
30 | GUUACACAUGAGGAUCACCCAUGUAAGGAUAUGCUGCGGUCGCGCUGACGUGACUGCAGCAGAAGGUACAAUUG | – | – | 84.7 nM | 88.6 nM
31 | AUCAUACAUGAGGAUCACCCAUGUUCCGGCAGGUCAGGAUAUAAAUCGAAUGAGUUCUAGUUAGAAGGGACAUCUA | 49.3 nM | 39.2 nM | – | –
32 | AUAAAGCGUGCUACGCAAAAUAACGCAGAAGGCCAACAUGAGGAUCACCCAUGUAAAAGAAAGAUGGAGGAUAUGCGGUUUGGC | 46.6 nM | 5.74 nM | – | –
33 | GUAAGCGUAGGAUAUACAUGAGGAUCACCCAUGUCAGUUUUGCACUCUCGGGUGUGCUGUAGAAGGGCGUUACU | – | – | 172 nM | 208 nM
34 | CCUAAGGACACAGGAUAUAGCGUGAUGGCUGGACUCCAACGGCGAGCGGCGCUAGAAGGGUGACCACAUGAGGAUCACCCAUGU | 496 nM | 195 nM | – | –
35 | CGCUACAUGAGGAUCACCCAUGUACUUACUUGCACGUGAACGAGAAGGCCACAGCAACACAGCGUGGAGGAUAUCGUGGUGCCU | 10.8 nM | 9.35 nM | – | –
36 | UGCAUACAUGAGGAUCACCCAUGUCAACUUAGUCGAGGAUAUGGGCAGCCCUGAGGCGAACCAGAAGGCGAAUUGU | 73.5 nM | 26.4 nM | – | –
37 | AGUACCAUGUAGAAGGGAUAUCUGAUUCAGAUAUCAGGAUAUACAUGAGGAUCACCCAUGUAAAUGUACUGCACGAGAGUGCAA | – | – | 14.7 nM | 50.2 nM
38 | CGAUUAUUGAUCCAUUUUUACAACAUGAGGAUCACCCAUGUGCAGGAUAUCGUGGUGAUUAACUACGAGAAGGGCAAAUUCACG | – | – | 123 nM | 220 nM
39 | GGUUAAUAUCGAGGAUAUGUCUAGACACAUGAGGAUCACCCAUGUAUGUGUAUAGAAGGCGAUAUUAACAGCAUGUUACAUGCA | 43.3 nM | 16.4 nM | – | –
40 | CUCAUGUCAGGAUAUCAGUAGUAAAAAAAUAAAAUUACUACUGAGAAGGGACAUGAGGAUCACCCAUGUCCUGG | – | – | 95.8 nM | 17.9 nM
41 | UUAUUUAUACAAGGAUAUCUAUUGUUAAUACGACUUACAUGAGGAUCACCCAUGUUUUUAUGUUUAGAGAAGGUGUAUUUUCAG | 41.4 nM | 31.8 nM | – | –
42 | AAAUGCGUAAAGGACACAUGAGGAUCACCCAUGUUUCUGUCCAAGGAUAUGAGGUGAAUGAUCCGUCAGAAGGUGGACUUGCUU | 114 nM | 220 nM | – | –
